{"source": "ChEMBL document CHEMBL1938334", "about": "“Quinoline tricyclic derivatives. Design, synthesis and evaluation of the antiviral activity of three new classes of RNA-dependent RNA polymerase inhibitors” (Bioorg Med Chem, 2011)", "key": {"[1]": {"system": "CCRF-CEM", "test": "Cytotoxicity against human CCRF-CEM cells after 96 hrs by MTT assay", "type": "functional", "procedure,_shortened": "(§1)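 Cells were seeded at 1×10^5 cells/mL: leukaemia/lymphoma lines in RPMI-1640, solid tumour and fibroblast lines in specific media, all with 10% FCS. Serial compound dilutions were applied for 96 h at 37 °C, 5% CO2, under conditions allowing controls at least three rounds of multiplication. Viability was read by MTT. CC50 by linear regression. Mean of three determinations.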"}, "[2]": {"system": "WIL2-NS", "test": "Cytotoxicity against human WIL2-NS cells after 96 hrs by MTT assay", "type": "functional", "procedure,_shortened": "as §1"}, "[3]": {"system": "CCRF-SB", "test": "Cytotoxicity against human CCRF-SB cells after 96 hrs by MTT assay", "type": "functional", "procedure,_shortened": "as §1"}, "[4]": {"system": "SK-MEL-28", "test": "Cytotoxicity against human SK-MEL-28 cells after 96 hrs by MTT assay", "type": "functional", "details": "SK-MEL-28, 96 h", "procedure,_shortened": "as §1"}, "[5]": {"system": "SK-MES-1", "test": "Cytotoxicity against human SKMES1 cells after 96 hrs by MTT assay", "type": "functional", "details": "SK-MES-1, 96 h", "procedure,_shortened": "as §1"}, "[6]": {"system": "HepG2", "test": "Cytotoxicity against human HepG2 cells after 96 hrs by MTT assay", "type": "functional", "details": "HepG2, 96 h", "procedure,_shortened": "as §1"}, "[7]": {"system": "DU-145", "test": "Cytotoxicity against human DU145 cells after 96 hrs by MTT assay", "type": "functional", "details": "DU-145, 96 h", "procedure,_shortened": "as §1"}, "[8]": {"test": "Cytotoxicity against human MRC5 cells after 96 hrs by MTT assay", "type": "cell-based", "procedure,_shortened": "as §1"}, "[9]": {"test": "Cytotoxicity against MDBK cells after 48 to 96 hrs by MTT assay", "type": "cell-based, Bos taurus", "details": "cattle", "procedure,_shortened": "(§2)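 MDBK seeded at 6×10^5 and BHK at 1×10^6 cells/mL in MEM-Earle's with L-glutamine, 1 mM pyruvate, kanamycin, plus 10% horse serum (MDBK) or 10% FBS (BHK). Cells were grown at 37 °C, 5% CO2 with serial compound dilutions (DMSO stocks diluted in medium). Viability by MTT after 48–96 h. CC50 was taken by linear regression versus untreated controls; three independent determinations.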"}, "[10]": {"test": "Cytotoxicity against BHK21 cells after 48 to 96 hrs by MTT assay", "type": "cell-based, Mesocricetus auratus, BHK-21", "details": "hamster", "procedure,_shortened": "as §2"}, "[11]": {"test": "Cytotoxicity against african green monkey Vero 76 cells after 48 to 96 hrs by crystal violet staining", "type": "cell-based", "details": "chlorocebus sabaeus", "procedure,_shortened": "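Vero-76 cells were seeded at 4×10^5 cells/mL in D-MEM with L-glutamine, kanamycin and 10% FBS, then exposed to serial compound dilutions at 37 °C, 5% CO2 for 48–96 h. Viability was read by crystal violet staining. 50% cytotoxic concentration by linear regression relative to untreated controls; mean of three independent determinations.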"}, "[12]": {"system": "Coxsackievirus B5", "test": "Antiviral activity against Human coxsackievirus B5 Ohio-1 infected in african green monkey Vero 76 cells assessed as reduction of virus-induced plaque formation after 3 days using crystal violet staining", "type": "functional, organism-based", "details": "Enterovirus B, Ohio-1, Vero, 72 h"}, "[13]": {"system": "Poliovirus 1", "test": "Antiviral activity against Human poliovirus 1 strain Sabin Chat infected in african green monkey Vero 76 cells assessed as virus-induced reduction of plaque formation after 2 days using crystal violet staining", "type": "functional, cell-based", "details": "Enterovirus C, 48 h"}, "[14]": {"system": "Human orthopneumovirus", "test": "Antiviral activity against Human respiratory syncytial virus A2 infected in african green monkey Vero 76 cells assessed as reduction of virus-induced plaque formation after 5 days using crystal violet staining", "type": "functional, organism-based", "details": "120 h"}, "[15]": {"system": "Vesicular stomatitis Indiana virus", "test": "Antiviral activity against clinical isolate Vesicular stomatitis Indiana virus infected in african green monkey Vero 76 cells assessed as reduction of virus-induced plaque formation after 2 days using crystal violet staining", "type": "functional, organism-based", "details": "48 h"}, "[16]": {"test": "Antiviral activity against Vaccinia virus Lister Elstree infected in african green monkey Vero 76 cells assessed as reduction of virus-induced plaque formation after 3 days using crystal violet staining", "type": "functional, cell-based", "details": "72 h"}, "[17]": {"system": "Human alphaherpesvirus 1", "test": "Antiviral activity against Human herpesvirus 1 strain KOS infected in african green monkey Vero 76 cells assessed as reduction of virus-induced plaque formation after 3 days using crystal violet staining", "type": "functional, organism-based", "details": "Human alphaherpesvirus 1, KOS, 72 h"}, "[18]": {"test": "Selectivity index, ratio of EC50 for Bovine viral diarrhea virus 1-NADL to CC50 for MDBK cells", "procedure,_shortened": "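CC50 was measured in mock-infected MDBK cells seeded at 6×10^5 cells/mL in MEM-E with 10% horse serum and treated with serial compound dilutions for 48–96 h; viability by MTT. EC50 came from BVDV NADL CPE protection in MDBK cells at m.o.i. 0.01, 3–4 days, MTT. Both were obtained by linear regression.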"}, "[19]": {"test": "Cytotoxicity against human GS4.1 cells", "type": "cell-based", "procedure,_shortened": "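Huh-7 cells carrying HCV genotype 1b subgenomic replicon, grown in D-MEM/10% FBS with 0.5 mg/mL G418. Seeded at 7.5×10^3 cells/well with two-fold serial dilutions (top 75 μM), incubated 72 h at 37 °C. Viability by MTS-type Cell Titer 96 Aqueous One reagent; CC50 from % cytotoxicity versus concentration curves.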"}, "[20]": {"system": "Hepatitis C virus", "test": "Antiviral activity against HCV1b infected in human GS4.1 cells assessed as inhibition of virus-induced cytopathogenicity by measuring viral NS4A protein level after 72 hrs by ELISA", "type": "functional, organism-based, Hepacivirus hominis", "details": "genotype 1b", "procedure,_shortened": "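GS4.1 cells are Huh-7 cells carrying a genotype 1b subgenomic replicon, kept in 0.5 mg/mL G418. They were seeded at 7.5×10^3 cells/well with two-fold serial dilutions of compound (top 75 μM) and incubated 72 h at 37 °C. Huh-7 cells without the replicon served as negative control. NS4A was measured by cell ELISA with anti-NS4A mAb A-236, peroxidase and o-phenylenediamine, A492. EC50 came from four-parameter sigmoidal fit.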"}, "[21]": {"test": "Selectivity index, […] for human GS4.1 cells", "procedure,_shortened": "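Both values come from GS4.1 replicon cells treated 72 h with two-fold serial dilutions (top 75 μM). EC50 was from NS4A ELISA with a four-parameter sigmoidal fit. CC50 was from a tetrazolium-based Aqueous One cell proliferation readout.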"}, "[22]": {"test": "Inhibition of Bovine viral diarrhea virus 1-NADL recombinant NS5B Cdelta 21 RNA dependent RNA polymerase expressed in Escherichia coli (DE3) using GTP as substrate preincubated for 30 mins before substrate addition measured after 120 mins by fluorescence assay"}, "[23]": {"test": "Inhibition of HCV1b BK 6xHis-tagged recombinant NS5B Cdelta 21 RNA dependent RNA polymerase expressed in Escherichia coli (DE3) using GTP as substrate preincubated for 30 mins before substrate addition measured after 120 mins by fluorescence assay", "set-up": "species or system Hepatitis C virus (isolate BK)", "procedure,_shortened": "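His-tagged NS5B (BVDV C-terminal Δ24; HCV1b Δ21) from E. coli Rosetta 2(DE3)pLysS, Ni-NTA purified, 500–600 ng per 20 μL. The template was poly(rC) 10 μg/mL and the primer oligo(rG)12 0.1 μg/mL, with GTP 80 μM. Buffer: 20 mM Tris pH 7.0, 0.5 mM MnCl2 or 5 mM MgCl2, 5% DMSO. Enzyme/drug 30 min at RT, then GTP added; 120 min at 37 °C (BVDV) or 25 °C (HCV). Read-out was dsRNA dye fluorescence (ex 480/em 520). IC50 from dose–response fits.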"}}}
{"smiles": "O=[N+]([O-])c1ccc(-c2nc3cc4cccnc4c(Cl)c3[nH]2)cc1", "values": [{"measurement": "CC50", "setting": "[1]", "value": 49, "unit": "µM"}, {"measurement": "CC50", "setting": "[2]", "value": "> 100", "unit": "µM"}, {"measurement": "CC50", "setting": "[3]", "value": "> 100", "unit": "µM"}, {"measurement": "CC50", "setting": "[4]", "value": "> 100", "unit": "µM"}, {"measurement": "CC50", "setting": "[5]", "value": "> 100", "unit": "µM"}, {"measurement": "CC50", "setting": "[6]", "value": 10.3, "unit": "µM"}, {"measurement": "CC50", "setting": "[7]", "value": "> 100", "unit": "µM"}, {"measurement": "CC50 at 96 h", "setting": "[8]", "value": "> 100", "unit": "µM"}, {"measurement": "CC50", "setting": "[9]", "value": "> 100", "unit": "µM"}, {"measurement": "CC50", "setting": "[10]", "value": "> 100", "unit": "µM"}, {"measurement": "CC50", "setting": "[11]", "value": "> 100", "unit": "µM"}, {"measurement": "EC50", "setting": "[12]", "value": "> 100", "unit": "µM"}, {"measurement": "EC50", "setting": "[13]", "value": "> 100", "unit": "µM"}, {"measurement": "EC50", "setting": "[14]", "value": "> 100", "unit": "µM"}, {"measurement": "EC50", "setting": "[15]", "value": "> 100", "unit": "µM"}, {"measurement": "EC50", "setting": "[16]", "value": "> 100", "unit": "µM"}, {"measurement": "EC50", "setting": "[17]", "value": 44, "unit": "µM"}, {"measurement": "Selectivity Index", "setting": "[18]", "value": ">100"}, {"measurement": "CC50", "setting": "[19]", "value": 12, "unit": "µM"}, {"measurement": "EC50", "setting": "[20]", "value": 3.1, "unit": "µM"}, {"measurement": "Selectivity Index", "setting": "[21]", "value": 4}, {"measurement": "IC50", "setting": "[22]", "value": 0.06, "unit": "µM"}, {"measurement": "IC50", "setting": "[23]", "value": 8, "unit": "µM"}]}
